Measured values published in PMC6430656 (Cell chemical biology, 2018).
Read-outs that look alike come from different tables or passages of the source.

Key:
PfCDPK1 = PfCDPK1 (Plasmodium falciparum, UniProt P62344); test: KINOMEScan affinity for PfCDPK1; format: binding
[1] = test system: K63-linked ubiquitin in P. falciparum; format: cell-based, Plasmodium falciparum; conditions: for K63-linked protein ubiquitination (band intensities relative to DMSO): 30 μM, 24 hrs, ring stage P. falciparum 3D7
How it was run: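 P. falciparum 3D7 was cultured in RPMI/AlbuMAX II at pH 7.2, 37 °C, under 3% O2, and sorbitol-synchronised. Ring stages (10 h post-reinvasion; 10% parasitemia, 1% haematocrit) were treated 24 h with test compound (30 μM, or 0.001–100 μM) or ≤0.1% DMSO. Cells were saponin-lysed and sonicated, then blotted with anti-K63-linkage ubiquitin, with anti-K48 ubiquitin as control and actin as loading control. Total band intensity was quantified across 2–3 independent experiments.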

[2] = test system: P. berghei parasite load in HepG2 cells; test: P. berghei liver stage parasite load in HepG2 cells; format: cell-based; conditions: Plasmodium berghei, HepG2, read-out: EC50 P. berghei parasite load, HepG2 cells
How it was run: (§1)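 Hepatoma cells were seeded with test compound (0–100 μM) before infection with 3,000 P. berghei ANKA sporozoites: 15,000 cells/well for HepG2 and 8,000 for HuH7. For HepG2, compound was also added at 0 or 4 hpi. Parasite load was read by luciferase luminescence at 45 h and normalised to 1% DMSO. EC50 came from a variable-slope four-parameter fit, mean ± SEM of n ≥4.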

HepG2 cells = test: HepG2 hepatoma cell viability; format: cell-based
How it was run: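 HepG2 cells (15,000/well) were seeded with test compound, then infected with 3,000 P. berghei ANKA sporozoites. Viability was measured after 45 h in the same wells as the parasite-load read-out, using a fluorescence protease-activity assay (an ATP luminescence assay is also described). Signal was normalised to 1% DMSO, and ≥50% loss of viability was the exclusion threshold.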

HsIRAK4 = conditions: read-out: IC50 HsIRAK4; ref Totzke et al., 2017; cited from earlier work
HuH7 cells = test: HuH7 hepatoma cell viability; format: cell-based
[3] = test system: blood stage P. falciparum parasites; test: Inhibition of blood stage P. falciparum parasites; format: cell-based, Plasmodium falciparum; conditions: 100 μM
PfPK5 = PfPK5 (Plasmodium falciparum, UniProt P61075); test: KINOMEScan affinity for PfPK5; format: binding
HsIRAK1 = conditions: read-out: IC50 HsIRAK1; ref Totzke et al., 2017; cited from earlier work
PfPK9 = PfPK9 (Plasmodium falciparum, UniProt Q8IEG4); test: ATP-competitive binding assay, GFP-PfPK9 on ATP-sepharose resin; conditions: for relative PfPK9 binding compared to negative DMSO control: takinib analog screen at 250 and 500 μM
[4] = test system: P. berghei EEFs in HuH7 cells; test: Immunofluorescence analysis of P. berghei EEFs in HuH7 cells; format: cell-based, Plasmodium berghei
HsTAK1 = conditions: ref Totzke et al., 2017, cited from earlier work
[5] = test system: P. berghei parasite load in HuH7 cells; test: P. berghei liver stage parasite load in HuH7 cells; format: cell-based, Plasmodium berghei
How it was run: as §1

Solubility = format: physicochemical

Chain of PfPK5 (P61075 whole entry): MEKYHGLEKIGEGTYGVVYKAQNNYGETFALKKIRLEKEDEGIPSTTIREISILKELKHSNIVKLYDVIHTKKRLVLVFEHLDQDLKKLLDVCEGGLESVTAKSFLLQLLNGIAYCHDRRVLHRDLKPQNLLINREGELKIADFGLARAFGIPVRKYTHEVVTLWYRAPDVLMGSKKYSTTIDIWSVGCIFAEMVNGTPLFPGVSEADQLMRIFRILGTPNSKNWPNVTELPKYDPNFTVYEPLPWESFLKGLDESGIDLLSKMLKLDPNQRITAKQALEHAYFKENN
Chain of PfCDPK1 (P62344 whole entry): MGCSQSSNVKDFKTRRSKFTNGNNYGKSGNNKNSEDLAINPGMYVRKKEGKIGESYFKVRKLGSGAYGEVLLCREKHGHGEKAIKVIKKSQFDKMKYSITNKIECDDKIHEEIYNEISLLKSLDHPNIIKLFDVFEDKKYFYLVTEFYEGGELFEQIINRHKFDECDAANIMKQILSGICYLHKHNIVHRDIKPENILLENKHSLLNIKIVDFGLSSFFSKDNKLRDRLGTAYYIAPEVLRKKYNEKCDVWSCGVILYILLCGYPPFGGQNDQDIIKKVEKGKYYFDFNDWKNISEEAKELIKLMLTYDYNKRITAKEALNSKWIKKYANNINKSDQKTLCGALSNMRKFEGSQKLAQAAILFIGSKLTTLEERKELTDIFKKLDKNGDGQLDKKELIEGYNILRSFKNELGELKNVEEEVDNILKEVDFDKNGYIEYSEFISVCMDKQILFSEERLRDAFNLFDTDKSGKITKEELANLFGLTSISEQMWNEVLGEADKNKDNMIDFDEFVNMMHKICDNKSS

Which Kd (PfCDPK1) does the source give for `CCCn1/c(=N/C(=O)c2cccc(C(N)=O)c2)[nH]c2ccccc21` [takinib] here?
The Kd was > 30 µM.

What about the “K63-linked protein ubiquitination (band intensities relative to DMSO)” value [1] of the same compound?
Its value is “decreased”.

What about the “K63-linked ubiquitin signal (total intensity of all bands)” value ([1]; 30 and 100 μM) of the same compound?
The value was “significantly decreased”.

And the “K48-linked ubiquitin signal (control)” value ([1]; dose-response 0.001–100 μM)?
Its value is “no change”.

What about the EC50 [2] of the same compound?
The EC50 was 6.7 ± 1.3 µM.

And the “decrease of HepG2 viability” value (HepG2 cells; 30 μM, relative to DMSO)?
The value was ≤ 50%.

What about the “decrease of cell viability” value (HepG2 cells; HepG2, tested up to 200 μM) of the same compound?
Its value is ≤ 40%.

And the IC50 (HsIRAK4)?
Its IC50 is 0.12 µM.

What about the “decrease of cell viability” value (HuH7 cells; HuH7, tested up to 200 μM) of the same compound?
The value was ≤ 40%.

What about the “inhibition of blood stage P. falciparum parasites” value [3] of the same compound?
Its value is “inhibits”.

What about the Kd (PfPK5) of the same compound?
The Kd was > 30 µM.

What about the IC50 (HsIRAK1) of the same compound?
Its IC50 is 0.39 µM.

And the Kd (PfPK9)?
Its Kd is 0.46 ± 0.1 µM.

What about the EEF size ([4]; 10 μM, 0–24, 24–48 and 0–48 hpi, vs DMSO) of the same compound?
The EEF size was “significantly increased”.

What about the “number of EEFs (infected cells)” value ([4]; 10 μM, all time periods) of the same compound?
Its value is “not affected”.

What about the “number of EEFs” value ([4]; 30 μM, 0–24 hpi or 0–48 hpi) of the same compound?
The value was “decreased”.

And the EEF size ([4]; 30 μM, 0–24 hpi or 24–48 hpi)?
Its EEF size is “increased”.

What about the IC50 (HsTAK1; read-out: IC50 HsTAK1) of the same compound?
The IC50 was 0.0095 µM.

And the EC50 ([5]; Plasmodium berghei, Huh-7, read-out: EC50 P. berghei parasite load)?
The EC50 was 7.3 ± 0.99 µM.

Which results are given for `CCCn1c(NC(=O)c2cccc(C(=O)O)c2)nc2ccccc21` [HS220]?
Kd (PfCDPK1; read-out: Kd PfCDPK1, tested up to 30 μM, KINOMEScan): > 30 µM; K63-linked protein ubiquitination (band intensities relative to DMSO) [1]: decrease; change in HuH7 viability upon treatment (HuH7 cells): no significant change; decrease of cell viability (HuH7 cells; HuH7, any concentration tested): ≤ 30%; Kd (PfPK5; read-out: Kd PfPK5, tested up to 30 μM, KINOMEScan): > 30 µM; PfPK9 binding affinity, fold less potent than takinib (PfPK9; HS220 vs takinib): 8.9 fold; Kd (PfPK9; read-out: Kd(app) PfPK9 binding, converted from EC50, dose-response 0–500 μM): 4.1 ± 0.8 µM; relative PfPK9 binding compared to negative DMSO control (PfPK9): > 3 fold; number of EEFs ([4]; 30 μM, 0–48 hpi): did not change; EEF size ([4]; 30 μM, 0–48 hpi, vs DMSO): significantly increased; EEF size ([4]; 100 μM, 0–48 hpi): not affected; number of EEFs ([4]; 100 μM, 0–48 hpi): decreased; HsTAK1 inhibition, fold less potent than takinib (HsTAK1; HS220 vs takinib): 160,000 fold; effect on HsTAK1 activity (HsTAK1): little or no effect; EC50 ([5]; read-out: EC50 P. berghei parasite load, HuH7 cells): 43 ± 3.8 µM

With `NC(=O)c1cccc(C(=O)Nc2nc3ccccc3s2)c1` [HS230] as the compound, how does the solubility (Solubility) read?
Its solubility is “poor”.

And the “relative PfPK9 binding compared to negative DMSO control” value (PfPK9)?
The value was > 3 fold.

What about the “effect on HsTAK1 activity” value (HsTAK1) of the same compound?
Its value is “little or no effect”.
